The M2OR odorant receptor database

Assays:
Settings in all cases: stereoisomer not certain
Or1m1 (Mus musculus) = target: T1, Or1m1 (Mus musculus) (UniProt Q8VFM9)
T1 sequence (whole entry): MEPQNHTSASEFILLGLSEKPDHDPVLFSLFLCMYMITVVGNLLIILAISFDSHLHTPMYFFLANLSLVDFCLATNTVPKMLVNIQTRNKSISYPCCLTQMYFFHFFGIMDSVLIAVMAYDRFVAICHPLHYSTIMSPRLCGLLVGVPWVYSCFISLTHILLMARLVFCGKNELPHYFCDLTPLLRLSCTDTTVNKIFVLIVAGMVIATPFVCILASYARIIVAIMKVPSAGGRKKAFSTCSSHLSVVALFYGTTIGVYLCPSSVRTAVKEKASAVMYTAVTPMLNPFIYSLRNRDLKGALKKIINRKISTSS
Outline: (§1)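 Whether a receptor–molecule pair is responsive (active) rests on the original authors' judgment that its measured signal was statistically different from baseline. Pairs without that judgment are non-responsive (inactive). Sources used varied assay methods, commonly transient luciferase assays in mammalian cell lines.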

Or2c1 (Mus musculus) = target: T2, Or2c1 (Mus musculus) (UniProt P23275)
T2 sequence (whole entry): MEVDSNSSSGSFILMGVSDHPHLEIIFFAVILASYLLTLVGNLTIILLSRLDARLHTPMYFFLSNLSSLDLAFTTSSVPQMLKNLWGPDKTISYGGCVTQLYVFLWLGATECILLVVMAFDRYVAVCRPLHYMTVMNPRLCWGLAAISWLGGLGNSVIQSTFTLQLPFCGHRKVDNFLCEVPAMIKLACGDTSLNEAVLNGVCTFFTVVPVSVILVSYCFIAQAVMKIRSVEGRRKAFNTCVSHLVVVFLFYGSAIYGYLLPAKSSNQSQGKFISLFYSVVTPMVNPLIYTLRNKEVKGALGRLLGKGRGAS
Outline: as §1

Or5ar1 (Mus musculus) = target: T3, Or5ar1 (Mus musculus) (UniProt Q8VGS3)
T3 sequence (whole entry): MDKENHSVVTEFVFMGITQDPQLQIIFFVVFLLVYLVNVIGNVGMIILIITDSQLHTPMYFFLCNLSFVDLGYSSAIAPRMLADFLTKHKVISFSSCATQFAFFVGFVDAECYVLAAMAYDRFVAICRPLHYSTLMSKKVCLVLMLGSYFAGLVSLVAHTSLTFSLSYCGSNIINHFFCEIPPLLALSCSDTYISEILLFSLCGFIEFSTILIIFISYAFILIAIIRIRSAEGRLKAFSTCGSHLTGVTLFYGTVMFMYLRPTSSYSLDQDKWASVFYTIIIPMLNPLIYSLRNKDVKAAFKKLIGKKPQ
Outline: as §1

Or5p80 (Mus musculus) = target: T4, Or5p80 (Mus musculus) (UniProt Q8VG42)
T4 sequence (whole entry): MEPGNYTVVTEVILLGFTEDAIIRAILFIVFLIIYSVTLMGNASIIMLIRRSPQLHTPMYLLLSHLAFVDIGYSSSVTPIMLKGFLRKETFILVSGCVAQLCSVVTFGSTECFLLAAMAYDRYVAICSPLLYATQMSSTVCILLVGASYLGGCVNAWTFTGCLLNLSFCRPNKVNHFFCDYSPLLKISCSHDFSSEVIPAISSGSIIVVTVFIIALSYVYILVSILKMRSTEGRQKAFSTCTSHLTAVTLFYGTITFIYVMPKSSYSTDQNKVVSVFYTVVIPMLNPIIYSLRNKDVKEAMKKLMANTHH
Outline: as §1

Or7a40 (Mus musculus) = target: T5, Or7a40 (Mus musculus) (UniProt Q9JHB2)
T5 sequence (whole entry): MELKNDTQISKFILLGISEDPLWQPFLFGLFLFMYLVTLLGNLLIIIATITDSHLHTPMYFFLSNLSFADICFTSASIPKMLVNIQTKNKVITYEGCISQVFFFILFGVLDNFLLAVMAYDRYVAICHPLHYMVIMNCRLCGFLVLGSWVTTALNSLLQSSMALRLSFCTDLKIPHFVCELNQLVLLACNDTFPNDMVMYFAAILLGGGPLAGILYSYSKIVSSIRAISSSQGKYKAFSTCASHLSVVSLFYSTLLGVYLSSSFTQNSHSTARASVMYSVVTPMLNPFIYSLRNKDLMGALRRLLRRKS
Outline: as §1

Or10j5 (Mus musculus) = target: T6, Or10j5 (Mus musculus) (UniProt Q62007)
T6 sequence (whole entry): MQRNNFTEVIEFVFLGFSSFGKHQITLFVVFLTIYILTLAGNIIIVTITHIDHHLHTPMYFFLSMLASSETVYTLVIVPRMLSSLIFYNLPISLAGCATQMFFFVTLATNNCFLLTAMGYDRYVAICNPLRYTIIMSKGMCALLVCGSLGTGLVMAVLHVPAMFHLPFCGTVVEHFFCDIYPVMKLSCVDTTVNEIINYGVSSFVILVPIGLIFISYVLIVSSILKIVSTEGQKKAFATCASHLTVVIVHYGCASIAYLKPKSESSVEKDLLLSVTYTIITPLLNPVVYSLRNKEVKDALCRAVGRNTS
Outline: as §1

Or5p57 (Mus musculus) = target: T7, Or5p57 (Mus musculus) (UniProt Q8VEZ0)
T7 sequence (whole entry): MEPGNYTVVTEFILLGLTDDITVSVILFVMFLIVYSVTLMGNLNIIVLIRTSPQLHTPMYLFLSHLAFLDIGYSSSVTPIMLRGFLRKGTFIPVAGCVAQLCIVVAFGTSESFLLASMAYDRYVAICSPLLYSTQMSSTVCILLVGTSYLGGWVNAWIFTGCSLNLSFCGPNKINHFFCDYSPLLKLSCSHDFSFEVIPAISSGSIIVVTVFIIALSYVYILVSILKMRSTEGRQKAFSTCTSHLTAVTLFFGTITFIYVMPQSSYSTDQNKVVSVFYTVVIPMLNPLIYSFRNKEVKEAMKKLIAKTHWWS
Outline: as §1

Or8b3 (Mus musculus) = Or8b3 (Mus musculus) (UniProt Q60886)
Outline: as §1
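Note: active if original authors judged signal statistically different from baseline.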

Or8b3 (Mus musculus), sequence (Q60886 whole entry): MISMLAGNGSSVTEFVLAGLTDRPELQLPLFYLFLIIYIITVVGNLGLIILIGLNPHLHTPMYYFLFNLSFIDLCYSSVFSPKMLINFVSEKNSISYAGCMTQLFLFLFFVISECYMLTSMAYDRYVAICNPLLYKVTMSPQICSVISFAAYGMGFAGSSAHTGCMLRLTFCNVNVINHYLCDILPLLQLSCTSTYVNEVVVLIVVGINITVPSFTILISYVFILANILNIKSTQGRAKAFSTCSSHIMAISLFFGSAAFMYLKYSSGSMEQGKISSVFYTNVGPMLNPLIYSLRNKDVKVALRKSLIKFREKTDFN

Row | SMILES | odorant receptor agonist call (Or1m1 (Mus musculus)) | odorant receptor agonist call (Or2c1 (Mus musculus)) | odorant receptor agonist call (Or5ar1 (Mus musculus)) | odorant receptor agonist call (Or5p80 (Mus musculus)) | odorant receptor agonist call (Or7a40 (Mus musculus)) | odorant receptor agonist call (Or10j5 (Mus musculus)) | odorant receptor agonist call (Or5p57 (Mus musculus)) | odorant receptor agonist call (Or8b3 (Mus musculus))
1 | CCCCCC=O | inactive | inactive | inactive | inactive | inactive | – | – | –
2 | CCCCCCCCS | inactive | active | inactive | inactive | inactive | – | – | –
3 | COc1cc(C(=O)O)ccc1O | inactive | inactive | inactive | inactive | inactive | – | – | –
4 | CCC=CCCC=CC=O | inactive | – | inactive | – | – | – | – | –
5 | O=C(O)CCCBr | – | – | – | – | – | inactive | inactive | –
6 | O=C(O)CCCCCC(=O)O | – | – | – | – | – | inactive | inactive | –
7 | C=C(C)C1CCC(C)C(=O)C1 (stereo not given) | inactive | inactive | inactive | inactive | inactive | – | – | –
8 | O=C(O)CCCCBr | – | – | – | – | – | inactive | inactive | –
9 | CCC(=O)O | inactive | inactive | inactive | inactive | inactive | – | – | –
10 | c1ccccc1 | inactive | inactive | inactive | inactive | inactive | – | – | –
11 | CC(=O)OCC=C(C)C | inactive | inactive | active | inactive | inactive | – | – | –
12 | CCCCCC(=O)CC | inactive | inactive | inactive | inactive | inactive | – | – | –
13 | CCCCCCCCC(=O)O | inactive | active | inactive | inactive | inactive | – | inactive | –
14 | O=C1CCOc2ccccc21 | inactive | inactive | inactive | inactive | inactive | – | – | inactive
15 | CC(=O)OCc1ccccc1 | inactive | inactive | inactive | inactive | inactive | – | – | –
16 | CCCC(=O)C(C)=O | inactive | active | inactive | inactive | inactive | – | – | –
17 | CCCCC(=O)CC | inactive | inactive | inactive | inactive | inactive | – | – | –
18 | CCCCCCC(C)=O | inactive | inactive | inactive | inactive | inactive | – | – | –
19 | CCCCCCOC(C)=O | inactive | inactive | inactive | inactive | inactive | – | – | –
